{"source": "paper PMC2859510", "about": "(The Journal of Biological Chemistry, 2010)", "key": {"GST-NEMO-(2–200)": {"target": "GST-NEMO-(2–200) (UniProt Q9Y6K9)", "sequence (Q9Y6K9 2-200)": "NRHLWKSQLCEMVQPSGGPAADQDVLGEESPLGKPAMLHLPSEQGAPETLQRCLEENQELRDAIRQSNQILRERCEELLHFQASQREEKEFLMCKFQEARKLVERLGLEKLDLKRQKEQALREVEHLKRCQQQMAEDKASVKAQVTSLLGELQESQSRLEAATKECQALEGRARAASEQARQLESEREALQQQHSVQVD", "assay": "AlphaScreen or HTRF"}, "LPS-stimulated PBMC": {"tested_on": "LPS-stimulated PBMC", "assay": "LPS-induced TNF-α and IL-6 production in PBMC", "assay_type": "cell-based, human", "settings": "pretreated 2 h, 10 ng/ml LPS 18 h, IKK-2 11-mer, Fig. 1A/data not shown", "outline": "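PBMC were Ficoll-isolated from heparinized healthy-donor blood and kept in DMEM with 5% endotoxin-free FBS and pen/strep. They were plated at 2.5 × 10^5 cells/well and given rising peptide doses for 2 h. Then 10 ng/ml LPS or vehicle was added for 18 h, at 1% DMSO final. TNF-α and IL-6 were read by MSD, IC50 fitted, and viability checked by Alamar Blue. Data are % of LPS-stimulated cells, mean ± S.D.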"}, "unstimulated PBMC": {"tested_on": "unstimulated PBMC", "assay": "Basal TNF-α and IL-6 production in PBMC", "assay_type": "cell-based, human", "settings": "pretreated 2 h, vehicle 18 h, IKK-2 11-mer", "outline": "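Human PBMC from heparinized healthy-donor blood were isolated by Ficoll, plated at 2.5 × 10^5 cells/well in DMEM with 5% endotoxin-free FBS and penicillin/streptomycin. Cells were pretreated 2 h with increasing test compound concentrations, then given vehicle for 18 h (1% DMSO final). TNF-α and IL-6 were measured by MSD; cytotoxicity by Alamar Blue. Expressed as % of untreated cells; mean ± S.D., ≥3 determinations.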"}, "IL-1β-stimulated RASF": {"tested_on": "IL-1β-stimulated RASF", "assay": "IL-1β-induced IL-6 production in RASF", "assay_type": "cell-based, patients with rheumatoid arthritis", "settings": "pretreated 2 h, 1 ng/ml IL-1β 18 h, 1% serum, IKK-2 11-mer", "outline": "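Fibroblasts were grown in high-glucose DMEM with 15% defined bovine serum and 50 μg/ml gentamicin. They were seeded at 1.5 × 10^4 cells/well, attached overnight, then moved to DMEM with 1% serum. Cells got rising peptide doses for 2 h, then 1 ng/ml IL-1β for 18 h. Secreted IL-6 was read by MSD, IC50 fitted, and viability checked by Alamar Blue. Data are % of stimulated cells, mean ± S.D. of ≥3 determinations.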"}, "unstimulated RASF": {"tested_on": "unstimulated RASF", "assay": "Basal IL-6 production in RASF", "assay_type": "cell-based, patients with rheumatoid arthritis", "settings": "pretreated 2 h, vehicle 18 h, IKK-2 11-mer", "outline": "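Commercial RASF were seeded at 1.5 × 10^4 cells/well in high-glucose DMEM with 15% defined bovine serum and 50 μg/ml gentamicin, attached overnight, then switched to DMEM with 1% serum. Cells were pretreated 2 h with increasing test compound concentrations, then given vehicle for 18 h. Secreted IL-6 was measured by MSD; cytotoxicity by Alamar Blue. Expressed as % of untreated cells; mean ± S.D., ≥3 determinations.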"}, "[1]": {"tested_on": "bovine nasal cartilage explant cultures", "assay_type": "cell-based", "settings": "data not shown"}, "IKK-2 (Ser^181); IκBα": {"tested_on": "IKK-2 (Ser^181); IκBα", "assay_type": "cell-based, patients with rheumatoid arthritis", "settings": "RASF, peptide 1 h before 1 ng/ml IL-1β 10 min; IKK-2 11-mer", "outline": "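Rheumatoid arthritis synovial fibroblasts were exposed to peptide for 1 h, then to 1 ng/ml IL-1β for 10 min. The same lysates also served the kinase assay. Proteins were separated by SDS-PAGE and transferred to PVDF. Membranes were probed 2 h at 25 °C with anti-phospho-IKK-1(Ser180)/IKK-2(Ser181) or anti-IκBα, then with secondary Ab for 1 h. Bands were read by infrared imaging.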"}, "IRAK-1, TAK-1, IκBα, p65": {"tested_on": "IRAK-1, TAK-1, IκBα, p65", "assay": "NF-κB signaling intermediates in IL-1β-stimulated RASF", "assay_type": "cell-based, patients with rheumatoid arthritis", "settings": "then 1 ng/ml IL-1β 10 min; for IRAK-1 fate (disappearance of band) / TAK-1 phosphorylation: 30 min", "outline": "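Fibroblasts were given peptide for 30 min, then 1 ng/ml IL-1β for 10 min at 37 °C. Lysis used Tris pH 7.6 / NaCl / 0.5% NP-40 buffer with protease and phosphatase inhibitors, with protein measured by Bradford. Blots were run by SDS-PAGE and PVDF transfer, with primary Abs 2 h at 25 °C (anti-IRAK-1, anti-phospho-TAK-1, anti-p65) and secondary Ab 1 h. Tubulin served as loading control.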"}, "[2]": {"target": "GST-NEMO-(2–200) and IKK-2-FLAG (Homo sapiens, UniProt Q9Y6K9)", "sequence (Q9Y6K9 2-200)": "as above", "assay": "Alphascreen binding assay, recombinant NEMO and IKK-2", "settings": "pH 7.4, read-out: inhibition of NEMO-IKK-2 interaction at 100 μM, Alphascreen", "outline": "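GST-NEMO-(2–200) (2 nM) and C-terminal FLAG-tagged full-length IKK-2 (2 nM) were incubated 30 min at room temperature in buffer containing 50 mM HEPES pH 7.4, 0.01% BSA, 0.0005% Tween 20 and 1 mM DTT. Unlabeled competitor peptides were titrated in for 30 min. Glutathione donor and anti-FLAG acceptor beads were added, overnight at room temperature, then Alphascreen read. Mean ± S.E. of four independent experiments.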"}, "NEMO-IKK-2 complex": {"tested_on": "NEMO-IKK-2 complex", "assay": "Immunoprecipitation of the IKK complex with anti-NEMO from RASF", "assay_type": "cell-based, patients with rheumatoid arthritis", "settings": "150 μM WT or mutant peptide, 30 min, then 1 ng/ml IL-1β 10 min; IKK-2 11-mer", "outline": "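Fibroblasts were given 150 μM WT or mutant peptide for 30 min, then 1 ng/ml IL-1β for 10 min at 37 °C. Cells were lysed in 20 mM Tris pH 7.6, 150 mM NaCl, 0.5% NP-40, PMSF, protease and phosphatase inhibitors. From 50 μg lysate, the complex was pulled down with anti-NEMO mAb for 1 h, then Protein A beads for 1 h. Precipitates and inputs were blotted under reducing SDS-PAGE and read by infrared imaging. Runs were repeated 2–4 times.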"}, "NEMO-IKK-2 interactions": {"tested_on": "NEMO-IKK-2 interactions", "assay": "In situ proximity ligation assay, NEMO-IKK-2 interactions in RASF", "assay_type": "cell-based, patients with rheumatoid arthritis", "settings": "data not shown", "outline": "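RASF on culture slides (2.5 × 10^4 cells/well, DMEM 10% FBS, overnight 37 °C) were moved to serum-free DMEM with 1% DMSO or test compound for 30 min. Cells were fixed (4% paraformaldehyde), permeabilized (0.1% Triton X-100), and blocked. They were then incubated overnight at 4 °C with anti-NEMO plus anti-IKK-2 Abs, then with oligonucleotide-linked probes (1 h, 37 °C), followed by ligation and amplification. Counterstained with Hoechst and imaged at ×20; signals/cell averaged per image.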"}, "NF-κB reporter gene [3]": {"tested_on": "NF-κB reporter gene", "settings": "proinflammatory stimuli (TNF-α); cited from earlier work"}, "NF-κB reporter gene [4]": {"tested_on": "NF-κB reporter gene", "settings": "cited from earlier work"}, "NEMO-(2-200)": {"target": "NEMO-(2-200) (UniProt Q9Y6K9)", "sequence (Q9Y6K9 2-200)": "as above", "assay": "fluorescence polarisation"}, "[5]": {"target": "GST-NEMO-(2–200) and biotinylated IKK-1/2 chimeric 44-mer peptide (Homo sapiens, UniProt Q9Y6K9)", "sequence (Q9Y6K9 2-200, change not shown)": "as the sequence (Q9Y6K9 2-200) above", "assay": "Time-resolved FRET binding assay"}, "IKK complex": {"tested_on": "IKK complex", "assay": "Native PAGE / Western blot: release of IKK-2 from an IKK complex in RASF", "assay_type": "cell-based, patients with rheumatoid arthritis", "settings": "30 min peptide, then IL-1β 10 min, IKK-2 11-mer"}}, "note": "Entries after “also recorded” stand apart in the source; their conditions may differ. Where no end group is shown, it is not given here.", "data": [{"substance": "Antennapedia homeodomain-conjugated IKK-2 11-mer NBD peptide (WT)", "values": [{"measurement": "IC50", "setting": "GST-NEMO-(2–200)", "result": "> 100000", "unit": "nM"}, {"measurement": "percent inhibition at 100 μM", "setting": "GST-NEMO-(2–200)", "result": 40, "unit": "%"}]}, {"substance": "DRQIKIWFQNRRMKWKKTALDWSWLQTE [WT NBD peptides]", "values": [{"measurement": "LPS-induced production of IL-6", "setting": "LPS-stimulated PBMC", "result": "completely blocked"}, {"measurement": "basal cytokine production (TNF-α and IL-6), PBMC", "setting": "unstimulated PBMC", "result": "neither WT nor mutant NBD peptides had an inhibitory effect; also recorded: slight increase in basal cytokine production"}, {"measurement": "IL-1β-induced IL-6 production", "setting": "IL-1β-stimulated RASF", "result": "completely blocked"}, {"measurement": "basal IL-6 production, RASF", "setting": "unstimulated RASF", "result": "neither WT nor mutant NBD peptides had an inhibitory effect; also recorded: slight increase in basal cytokine production"}, {"measurement": "cytokine-induced release of glycosaminoglycans", "setting": "[1]", "result": "inhibited"}, {"measurement": "IKK-2 phosphorylation at Ser^181", "setting": "IKK-2 (Ser^181); IκBα", "result": "inhibited"}, {"measurement": "IκBα degradation", "setting": "IKK-2 (Ser^181); IκBα", "result": "inhibited"}, {"measurement": "IRAK-1 fate (disappearance of band)", "setting": "IRAK-1, TAK-1, IκBα, p65", "result": "no effect"}, {"measurement": "TAK-1 phosphorylation", "setting": "IRAK-1, TAK-1, IκBα, p65", "result": "no effect"}, {"measurement": "IκBα degradation (30 min pretreatment)", "setting": "IRAK-1, TAK-1, IκBα, p65", "result": "inhibited IκBα degradation in a concentration-dependent manner"}, {"measurement": "inhibition at 100 µM", "setting": "[2]", "result": 40, "unit": "%"}, {"measurement": "relative concentration of IKK-2 in the immunoprecipitated complex", "setting": "NEMO-IKK-2 complex", "result": "no significant effect"}, {"measurement": "NEMO-IKK-2 interactions (PLA), unstimulated", "setting": "NEMO-IKK-2 interactions", "result": "inhibited NEMO-IKK-2 interactions in unstimulated cells"}, {"measurement": "NF-κB reporter gene activity, stimulated", "setting": "NF-κB reporter gene [3]", "result": "inhibited NF-κB reporter gene activity"}, {"measurement": "NF-κB reporter gene activity, basal", "setting": "NF-κB reporter gene [4]", "result": "did not inhibit basal reporter gene activity"}]}, {"substance": "IKK-2 45-mer mutant (W739A and W741A) (peptide)", "values": [{"measurement": "IC50", "setting": "NEMO-(2-200)", "result": "> 1000", "unit": "nM"}, {"measurement": "IC50", "setting": "GST-NEMO-(2–200)", "result": "> 1000", "unit": "nM"}]}, {"substance": "PAKKSEELVAEAHNLCTLLENAIQDTVREQDQSFTALDWSWLQTE [IKK-2 45-mer]", "values": [{"measurement": "IC50", "setting": "[5]", "result": "1 to 7", "unit": "nM"}]}, {"substance": "TALDASALQTE [mutant NBD peptides]", "values": [{"measurement": "basal cytokine production (TNF-α and IL-6), PBMC", "setting": "unstimulated PBMC", "result": "neither WT nor mutant NBD peptides had an inhibitory effect"}, {"measurement": "basal IL-6 production, RASF", "setting": "unstimulated RASF", "result": "neither WT nor mutant NBD peptides had an inhibitory effect"}, {"measurement": "cytokine-induced release of glycosaminoglycans", "setting": "[1]", "result": "WT but not mutant NBD peptides inhibited"}, {"measurement": "IKK-2 phosphorylation at Ser^181", "setting": "IKK-2 (Ser^181); IκBα", "result": "WT but not mutant NBD peptides inhibited"}, {"measurement": "IκBα degradation", "setting": "IKK-2 (Ser^181); IκBα", "result": "WT but not mutant NBD peptides inhibited"}, {"measurement": "IRAK-1 fate (disappearance of band)", "setting": "IRAK-1, TAK-1, IκBα, p65", "result": "failed"}, {"measurement": "TAK-1 phosphorylation", "setting": "IRAK-1, TAK-1, IκBα, p65", "result": "failed"}, {"measurement": "IκBα degradation (30 min pretreatment)", "setting": "IRAK-1, TAK-1, IκBα, p65", "result": "failed to protect IκBα from degradation"}, {"measurement": "release of IKK-2 from IKK complex, IL-1β-treated", "setting": "IKK complex", "result": "WT but not mutant NBD peptides led to the appearance of an IKK-2 band distinct from the complex; also recorded: WT but not mutant NBD peptides resulted in the release of IKK-2"}]}]}
